Assay outcomes from PubChem.
Compounds with a hit are over-represented: about 4% of the library has one in this group of screens.
FAS TE block – inhibitors of human fatty acid synthase thioesterase domain. AID 602261. hit rate 0.67% among 360,000. recombinant FAS-TE, OMFH fluorogenic substrate, fluorescence endpoint. inhibition, % at 15 µM;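 active = compounds whose normalised, plate-corrected inhibition of enzyme fluorescence in the single-dose primary screen is 50% or more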;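 note: 0% = DMSO with enzyme and 100% = substrate without enzyme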
Arrestin-AP2 inh – human beta-arrestin and AP2 interaction inhibition | inhibition, % at 10 µM | hit rate 0.31% among 340,000 | FITC-arrestin peptide / GST-AP2 beads, flow cytometry; AP2 beta2 appendage carries R879A mutation;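 active = inhibition above a set limit, near 3 SD of compounds lacking own fluorescence, cut at about 54% in these data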;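 note: plate controls were DMSO wells for no effect and 5 µM unlabelled arrestin peptide for full effect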
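test system = AP2 appendage R879A on GSH beads | buffer or medium = PBS plus Tween 20 (0.05%) and BSA (0.1%) | incubation = 12 min plus 1 h, RT | detection = bead flow cytometry, FITC channel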
SENP1 inh – SENP1 (human) catalytic domain inhibition. hit rate 0.21% among 360,000. AID 624204. inhibition, % at 10 µM. Q9P0U3. recombinant SENP1 catalytic domain, CyPet-SUMO1-YPet FRET cleavage;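 active = inhibition at least 30% at 10 µM, raw YFP signal under a set limit, fluorescence ratio 0.5 to 1.5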;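 note: 0% = enzyme with DMSO and 100% = no enzyme wells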
Target sequence (Q9P0U3 419-644 limits assumed): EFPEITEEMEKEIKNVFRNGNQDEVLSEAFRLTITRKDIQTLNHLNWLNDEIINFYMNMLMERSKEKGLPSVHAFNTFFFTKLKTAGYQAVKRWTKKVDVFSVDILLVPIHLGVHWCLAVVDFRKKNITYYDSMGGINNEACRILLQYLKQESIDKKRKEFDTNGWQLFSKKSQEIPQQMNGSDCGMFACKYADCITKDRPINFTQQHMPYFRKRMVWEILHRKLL
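Material: hSENP1 catalytic domain, recombinant; medium: Tris pH 8 with BME, BSA, NP40 and catalase; compound: single concentration of 10 µM compound, 0.5% DMSO final; technique: FRET read of cyan and yellow fluorescence; timing: 50 min enzyme reaction, room temperature, light-protected; reagent: SFCypet-SUMO1-SFYpet substrate at 25 nM; control set: no-enzyme low, enzyme-DMSO high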
Cardio protect – myocardial damage modulation in H9c2 cells | AID 588492 | protection from H2O2 cell death, % at 20 µM | hit rate 0.63% among 360,000 | H9c2 cardiomyocytes, H2O2 injury protection, ATPLite, 2 h;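 active = compounds giving at least 50% protection of heart cells from peroxide-induced death in the single-dose screen, raw or plate-pattern-corrected value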;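 note: 0% = DMSO wells with peroxide and 100% = DMSO wells without peroxide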
iPSC survival up – enhancers of human iPSC single-cell survival; hiPSC single-cell survival, ATPlite luminescence; 100% = ROCK inhibitor wells, 0% = DMSO; survival enhancement, % at 20 µM; hit rate 0.044% among 360,000; in the data active = survival enhancement above about 18%;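 note: cells exposed to compounds for 16 hours before the ATP read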
GRIN3A LBD mod – modulates the human NR3A ligand-binding domain; hit rate 2.5% among 340,000; Tm shift relative to glycine control, % at 25 µM; NR3A LBD differential scanning fluorimetry, Tm shift; 0% = protein alone, 100% = glycine-bound protein;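 active = melting temperature shift of at least 10% of the positive control shift, at one fixed dose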
* marks the source's active call; other numbers are inactive results; · = no result given.

SMILES | FAS TE block | Arrestin-AP2 inh | SENP1 inh | Cardio protect | iPSC survival up | GRIN3A LBD mod
CCOc1ccccc1N1CCN(C(=S)Nc2ccc(S(=O)(=O)Nc3ncccn3)cc2)CC1 | -4 | -1 | 3 | 9 | 0 | 10*
Cn1c(SCC(=O)c2ccc3c(c2)Cc2ccccc2-3)nnc1-c1ccccc1 | 12 | 18 | 2 | -16 | 0 | 1
Cc1nn(CC(=O)Nc2ccc3c(c2)OCCO3)c(C)c1[N+](=O)[O-] | -6 | 0 | 1 | -2 | 0 | 0
Cc1csc2nc(COC(=O)CNC(=O)c3ccc(Cl)cc3)cc(=O)n12 | -9 | 6 | 1 | 3 | 1 | 1
CCCCOC(=O)Nc1ccc(S(=O)(=O)Nc2nc(C)cc(C)n2)cc1 | -2 | 6 | 0 | 2 | -2 | 0
CC(=O)c1cccc(NC(=O)Nc2ccc3c(c2)OCO3)c1 | -5 | 1 | 2 | -6 | 0 | 13*
O=c1[nH][nH]c2cc([N+](=O)[O-])ccc12 | 33 | 0 | 1 | 8 | 1 | -1
CC(C)C[C@H]1CN([C@@H](Cc2ccc(O)cc2)CN2CCC[C@H]2CN2C(=O)C(=O)NC[C@@H]2Cc2ccccc2)C(=O)C(=O)N1CC1CCCCCC1 | 14 | · | 0 | · | 0 | ·
Cc1cccc(NC(=O)COc2ccc(/C=C\c3[nH]c(=O)[nH]c(=O)c3[N+](=O)[O-])cc2)c1 | 5 | -5 | -4 | 6 | -3 | 10*
O=C(NN1C(=O)/C(=C/c2ccc(O)cc2)SC1=S)c1ccccc1O | -15 | 10 | 81 | 7 | 0 | 16*
Cc1nc(NC(=O)c2ccccc2)sc1-c1cc(C(=O)N2CCOCC2)nn1Cc1ccccc1 | 4 | · | 2 | 30 | 2 | ·
COc1cc(SC)ccc1C(=O)Nc1ccc2c(c1)OCCO2 | 14 | -3 | 0 | -24 | -3 | 14*
C/C(=N\OC(=O)c1ccc(F)cc1)c1sc(-c2ccccc2)nc1C | 0 | 13 | 2 | -13 | -1 | 11*
COc1cc(-c2cc(=O)c3c(O)cc(O)cc3o2)ccc1O | 0 | · | 10 | 3 | 1 | -1
O=C(NCCC1=CCCCC1)c1ccc([N+](=O)[O-])cc1 | 40 | -3 | 2 | -2 | 0 | -1
Cc1csc2nc(COC(=O)c3ccc(Cl)c([N+](=O)[O-])c3)cc(=O)n12 | 13 | 42 | 1 | 82* | 0 | 3
COc1ccc(S(=O)(=O)Nc2ccccc2C(=O)Nc2nc(-c3ccc(F)cc3)cs2)cc1OC | 36 | 5 | -7 | -28 | 0 | 26*
Cc1ccc(Cn2cc(/C=N/NC(=O)Cc3nnc(NC(=O)c4ccc(C)cc4)s3)c3ccccc32)cc1 | -19 | 6 | -6 | 17 | -1 | 13*
CN1c2ccccc2C(O)=C(C(=S)Nc2ccc(Cl)cc2)S1(=O)=O | 2 | 25 | 1 | -13 | 0 | 28*
O=C1NC(=O)C2(N1)C(=O)c1cccc3cccc2c13 (centres undefined) | -113 | · | 79 | 3 | 2 | ·
COc1ccc(NC(=O)C2(C)CCN2Cc2ccc(C(C)C)cc2)cc1OC (centres undefined) | 9 | · | 2 | -16 | 1 | ·
CCCNC(=O)c1ccc(N2CCC3(CC2)CC(c2cccc(Br)c2)=NO3)c(NC(=O)c2ccc(Br)cc2)c1 | 3 | 5 | 1 | -2 | 2 | 0
CCN(CC)S(=O)(=O)c1ccc(N2CCCC2)c(NS(=O)(=O)c2ccc(F)cc2)c1 | 7 | 51 | -4 | 2 | 0 | -1
